Measured values reported in ChEMBL document CHEMBL4602675, “The Marine Natural Product Manzamine A Inhibits Cervical Cancer by Targeting the SIX1 Protein” (J Nat Prod, 2020).
The source made the active and inactive calls. No cut-off for these calls is given here.

Experiments:
C-33-A = test: Antiproliferative activity against human C33A cells assessed as reduction in cell viability at 2 to 4 uM incubated up to 72 hrs by CellTiter-Glo assay; assay type: functional, cell-based
HeLa = test: Antiproliferative activity against human HeLa cells assessed as reduction in cell viability at 2 to 4 uM incubated up to 72 hrs by CellTiter-Glo assay; assay type: functional, cell-based
Ca-Ski = test: Antiproliferative activity against human CaSki cells assessed as reduction in cell viability at 2 to 4 uM incubated up to 72 hrs by CellTiter-Glo assay; assay type: functional, cell-based
SiHa = test: Antiproliferative activity against human SiHa cells assessed as reduction in cell viability at 2 to 4 uM incubated up to 72 hrs by CellTiter-Glo assay; assay type: functional, cell-based
Keratinocyte = test: Cytotoxicity against human Keratinocytes assessed as reduction in cell viability at 4 uM incubated up to 72 hrs by trypan blue staining based cell counting assay
[1] = biological target: T1, Homeobox protein SIX1 (Homo sapiens) (UniProt Q15475); test: Inhibition of SIX1 in human HeLa cells at 40 uM after 48 hrs by Western blot analysis; assay type: cell-based
T1 sequence (whole entry): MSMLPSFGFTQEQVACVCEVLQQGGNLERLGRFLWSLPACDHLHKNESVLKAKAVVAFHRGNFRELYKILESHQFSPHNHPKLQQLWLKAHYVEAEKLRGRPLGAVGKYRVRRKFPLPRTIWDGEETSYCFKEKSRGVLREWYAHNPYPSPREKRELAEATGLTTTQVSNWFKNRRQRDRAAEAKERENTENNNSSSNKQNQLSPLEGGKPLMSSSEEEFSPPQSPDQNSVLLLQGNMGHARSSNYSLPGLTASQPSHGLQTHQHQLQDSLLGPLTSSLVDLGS
Procedure, shortened: (§1)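 Cells seeded at 1 × 10^6 per 100 mm dish and treated next day at 10, 20 or 40 μM for 48 h. Harvested by trypsinization, PBS-washed, and lysed in RIPA buffer with protease inhibitors. Equal protein by colorimetric assay went to SDS-PAGE and PVDF. Primary antibody 1:500, blocked and diluted in 5% nonfat milk/TBST (SIX1) or 3% BSA (CK2α). HRP secondary 1:2000; chemiluminescent detection.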

[2] = biological target: T1, Homeobox protein SIX1 (Homo sapiens); test: Inhibition of SIX1 in human SiHa cells at 40 uM after 48 hrs by Western blot analysis; assay type: cell-based; procedure, shortened: as §1
[3] = biological target: Casein kinase II subunit alpha (Homo sapiens) (UniProt P68400); details: HeLa, 40 uM
Chain of Casein kinase II subunit alpha (Homo sapiens) (P68400 whole entry, looked up): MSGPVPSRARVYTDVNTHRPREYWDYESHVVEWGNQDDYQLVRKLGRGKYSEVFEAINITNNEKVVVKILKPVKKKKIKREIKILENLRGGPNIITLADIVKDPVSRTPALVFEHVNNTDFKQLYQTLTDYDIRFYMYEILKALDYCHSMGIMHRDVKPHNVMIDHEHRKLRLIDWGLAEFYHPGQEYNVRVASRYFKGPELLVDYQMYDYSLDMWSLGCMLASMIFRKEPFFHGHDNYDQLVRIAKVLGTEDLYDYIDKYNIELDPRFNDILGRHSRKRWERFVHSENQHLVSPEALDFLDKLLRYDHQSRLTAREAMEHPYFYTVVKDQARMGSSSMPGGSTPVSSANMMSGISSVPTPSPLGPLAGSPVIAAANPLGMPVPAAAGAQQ

[4] = biological target: Casein kinase II subunit alpha (Homo sapiens) (UniProt P68400); details: C-33-A, 40 uM
[5] = biological target: Casein kinase II subunit alpha (Homo sapiens) (UniProt P68400); details: SiHa, 40 uM
[6] = biological target: T1, Homeobox protein SIX1 (Homo sapiens); test: Inhibition of SIX1 in human C33A cells at 40 uM after 48 hrs by Western blot analysis; assay type: cell-based; details: C-33-A; procedure, shortened: as §1
[7] = biological target: T1, Homeobox protein SIX1 (Homo sapiens); test: Inhibition of SIX1 in human CaSki cells at 40 uM after 48 hrs by Western blot analysis; assay type: cell-based; details: Ca-Ski; procedure, shortened: as §1
[8] = biological target: Casein kinase II subunit alpha (Homo sapiens) (UniProt P68400); details: Ca-Ski, 40 uM
[9] = Toxicity in po dosed mouse; assay type: organism-based; details: in vivo

SMILES	Activity (C-33-A)	Activity (HeLa)	Activity (Ca-Ski)	Activity (SiHa)	also measured
O=C1CCCN2[C@@H](CC1)C[C@]13CN4CCCC/C=C\CC[C@](O)(C=C(c5nccc6c5[nH]c5c(O)cccc56)[C@@H]1CC4)[C@H]23	inactive	inactive	inactive	inactive	
O[C@]12C=C([C@H]3NCCc4c3[nH]c3ccccc43)[C@@H]3CCN(CCCC/C=C\CC1)C[C@@]31C[C@@H]3/C=C\CCCCN3[C@H]12	inactive	inactive	inactive	inactive	
Oc1cccc2c1[nH]c1c(C3=C[C@@]4(O)CC/C=C\CCCCN5CC[C@@H]3[C@]3(C[C@@H]6/C=C\CCCCN6[C@H]34)C5)nccc12	Active	Active	Active	Active	Activity (Keratinocyte): Toxic
O=CC1=C[C@@]2(O)CC/C=C\CCCCN3CC[C@@H]1[C@]1(C[C@@H]4/C=C\CCCCN4[C@H]12)C3	inactive	inactive	inactive	inactive	
O=c1cc(-c2ccc(O)cc2)oc2cc(O)cc(O)c12					inhibition [1]: Active; inhibition [2]: Active; inhibition [3]: Active; inhibition [4]: Active; inhibition [5]: Active; inhibition [6]: Active; inhibition [7]: Active; inhibition [8]: Active
CC(=O)Nc1ccc(O)cc1 [ACETAMINOPHEN]					LD50 [9]: 338 mg/kg
